Results published in ChEMBL document CHEMBL4196223 (J Med Chem, 2018).
Where a SMILES comes first, the peptide text is derived from it. Bridges are numbered along the chain shown (N, C = ends).

Experiments:
Format in all cases: cell-based
[1] = molecular target: Nicotinic acetylcholine receptor alpha6/alpha3/beta4 (Rattus norvegicus) (UniProt P04757+P12392+P43143); assay: Antagonist activity at rat alpha6/alpha3beta4 nAChR nACHR expressed in Xenopus laevis oocytes assessed as inhibition of acetyl choline-induced membrane currents at 10 uM pre-incubated for 5 mins prior to acetyl choline pulse at -70 mV potential by two-electrode voltage clamp assay
[2] = molecular target: Neuronal acetylcholine receptor; alpha3/beta4 (Rattus norvegicus) (UniProt P04757+P12392); assay: Antagonist activity at rat alpha3beta4 nACHR expressed in Xenopus laevis oocytes assessed as inhibition of acetyl choline-induced membrane currents at 10 uM pre-incubated for 5 mins prior to acetyl choline pulse at -70 mV potential by two-electrode voltage clamp assay
[3] = molecular target: Neuronal acetylcholine receptor; alpha3/beta4 (Rattus norvegicus, UniProt P04757+P12392); assay: Antagonist activity at rat alpha3beta4 nACHR expressed in Xenopus laevis oocytes assessed as inhibition of acetyl choline-induced membrane currents pre-incubated for 5 mins prior to acetyl choline pulse at -70 mV potential by two-electrode voltage clamp assay
Neuronal acetylcholine receptor; alpha3/beta4, sequence (P04757 whole entry): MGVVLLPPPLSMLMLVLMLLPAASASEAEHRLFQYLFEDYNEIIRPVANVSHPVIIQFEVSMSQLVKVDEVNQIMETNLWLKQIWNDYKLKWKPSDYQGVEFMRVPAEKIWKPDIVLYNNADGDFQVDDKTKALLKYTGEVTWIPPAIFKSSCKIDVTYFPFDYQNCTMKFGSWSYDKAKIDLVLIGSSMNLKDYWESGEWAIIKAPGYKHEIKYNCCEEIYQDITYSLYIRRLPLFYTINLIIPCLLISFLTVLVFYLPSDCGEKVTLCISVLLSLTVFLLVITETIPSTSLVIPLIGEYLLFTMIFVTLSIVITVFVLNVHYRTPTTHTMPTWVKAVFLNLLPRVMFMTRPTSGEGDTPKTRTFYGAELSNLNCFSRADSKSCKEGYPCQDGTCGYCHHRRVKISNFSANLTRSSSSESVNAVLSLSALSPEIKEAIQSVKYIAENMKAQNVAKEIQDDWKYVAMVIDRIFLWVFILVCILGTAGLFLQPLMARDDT
Neuronal acetylcholine receptor; alpha3/beta4, sequence (P12392 whole entry): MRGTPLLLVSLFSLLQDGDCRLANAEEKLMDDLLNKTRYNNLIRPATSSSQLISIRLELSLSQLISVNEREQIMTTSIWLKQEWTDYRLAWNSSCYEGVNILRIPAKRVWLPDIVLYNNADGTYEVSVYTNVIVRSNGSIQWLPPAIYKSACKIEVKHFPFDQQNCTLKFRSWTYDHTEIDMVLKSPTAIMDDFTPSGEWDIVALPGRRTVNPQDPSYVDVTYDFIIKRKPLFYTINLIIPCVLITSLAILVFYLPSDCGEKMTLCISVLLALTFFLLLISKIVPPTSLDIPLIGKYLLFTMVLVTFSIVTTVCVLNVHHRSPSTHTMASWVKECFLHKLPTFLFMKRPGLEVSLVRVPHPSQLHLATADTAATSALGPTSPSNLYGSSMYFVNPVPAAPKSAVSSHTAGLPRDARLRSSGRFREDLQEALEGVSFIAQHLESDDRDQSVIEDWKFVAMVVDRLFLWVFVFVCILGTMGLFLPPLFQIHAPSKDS
Summary of the method: (§1)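 Rat subunit cRNAs (equimolar, ≥10 ng each) were expressed in oocytes held at 17 °C in ND96 and clamped at -70 mV 2-5 days after injection. Perfusate was ND96 with 0.1 mg/mL BSA and 1 µM atropine. After 5 min toxin exposure, 100 µM ACh was applied for 1 s/min. % response was fitted to a Hill equation for IC50 and nH, at room temperature, n=3-6.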

[4] = molecular target: Nicotinic acetylcholine receptor alpha6/alpha3/beta4 (Rattus norvegicus, UniProt P04757+P12392+P43143); assay: Antagonist activity at rat alpha6/alpha3beta4 nAChR nACHR expressed in Xenopus laevis oocytes assessed as inhibition of acetyl choline-induced membrane currents pre-incubated for 5 mins prior to acetyl choline pulse at -70 mV potential by two-electrode voltage clamp assay; summary of the method: as §1
Nicotinic acetylcholine receptor alpha6/alpha3/beta4, sequence (P04757 whole entry): as the sequence (P04757 whole entry) above
Nicotinic acetylcholine receptor alpha6/alpha3/beta4, sequence (P12392 whole entry): as the sequence (P12392 whole entry) above
Nicotinic acetylcholine receptor alpha6/alpha3/beta4, sequence (P43143 whole entry): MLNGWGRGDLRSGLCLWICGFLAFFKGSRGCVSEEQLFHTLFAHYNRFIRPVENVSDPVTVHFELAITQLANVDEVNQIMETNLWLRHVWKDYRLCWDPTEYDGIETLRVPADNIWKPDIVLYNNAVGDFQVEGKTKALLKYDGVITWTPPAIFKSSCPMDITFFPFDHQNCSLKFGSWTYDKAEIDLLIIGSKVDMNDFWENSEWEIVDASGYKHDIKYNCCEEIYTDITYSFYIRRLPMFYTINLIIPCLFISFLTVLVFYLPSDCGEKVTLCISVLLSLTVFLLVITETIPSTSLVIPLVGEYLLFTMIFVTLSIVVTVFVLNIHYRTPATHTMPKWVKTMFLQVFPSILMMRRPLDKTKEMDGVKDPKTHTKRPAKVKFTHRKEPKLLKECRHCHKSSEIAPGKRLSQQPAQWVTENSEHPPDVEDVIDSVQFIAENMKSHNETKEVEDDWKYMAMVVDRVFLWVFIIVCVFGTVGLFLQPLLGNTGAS

[5] = molecular target: Neuronal acetylcholine receptor subunit alpha-7 (Rattus norvegicus, UniProt Q05941); assay: Antagonist activity at rat alpha7 nACHR expressed in Xenopus laevis oocytes assessed as inhibition of acetyl choline-induced membrane currents pre-incubated for 5 mins prior to acetyl choline pulse at -70 mV potential by two-electrode voltage clamp assay
Neuronal acetylcholine receptor subunit alpha-7, sequence (Q05941 whole entry): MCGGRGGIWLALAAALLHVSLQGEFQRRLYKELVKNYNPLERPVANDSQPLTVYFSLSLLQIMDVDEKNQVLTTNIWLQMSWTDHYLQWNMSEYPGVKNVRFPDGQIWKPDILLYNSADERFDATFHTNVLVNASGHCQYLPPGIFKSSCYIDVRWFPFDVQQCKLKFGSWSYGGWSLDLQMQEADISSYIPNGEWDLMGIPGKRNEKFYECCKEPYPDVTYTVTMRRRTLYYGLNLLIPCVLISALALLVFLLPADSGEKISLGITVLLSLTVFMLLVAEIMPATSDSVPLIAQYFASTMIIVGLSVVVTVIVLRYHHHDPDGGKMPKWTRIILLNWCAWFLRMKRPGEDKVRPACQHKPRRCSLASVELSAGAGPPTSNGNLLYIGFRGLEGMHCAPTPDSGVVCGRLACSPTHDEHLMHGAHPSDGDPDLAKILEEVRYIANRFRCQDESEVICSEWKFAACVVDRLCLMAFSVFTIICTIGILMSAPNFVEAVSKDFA

[6] = molecular target: Nicotinic acetylcholine receptor alpha9/alpha10 (Rattus norvegicus, UniProt P43144+Q9JLB5); assay: Antagonist activity at rat alpha9alpha10 nACHR expressed in Xenopus laevis oocytes assessed as inhibition of acetyl choline-induced membrane currents pre-incubated for 5 mins prior to acetyl choline pulse at -70 mV potential by two-electrode voltage clamp assay
Nicotinic acetylcholine receptor alpha9/alpha10, sequence (P43144 whole entry): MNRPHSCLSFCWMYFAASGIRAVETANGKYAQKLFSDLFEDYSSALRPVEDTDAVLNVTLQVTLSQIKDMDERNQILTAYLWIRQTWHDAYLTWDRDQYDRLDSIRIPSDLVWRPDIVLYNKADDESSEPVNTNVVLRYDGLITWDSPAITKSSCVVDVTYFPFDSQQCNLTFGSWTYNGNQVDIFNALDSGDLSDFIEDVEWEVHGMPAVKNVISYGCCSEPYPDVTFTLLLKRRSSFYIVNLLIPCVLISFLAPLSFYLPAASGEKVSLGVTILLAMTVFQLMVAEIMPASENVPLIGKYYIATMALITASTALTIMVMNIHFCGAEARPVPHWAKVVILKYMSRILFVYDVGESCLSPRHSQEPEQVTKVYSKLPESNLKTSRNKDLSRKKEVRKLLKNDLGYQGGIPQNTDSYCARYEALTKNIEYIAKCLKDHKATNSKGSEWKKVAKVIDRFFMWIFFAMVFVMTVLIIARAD
Nicotinic acetylcholine receptor alpha9/alpha10, sequence (Q9JLB5 whole entry): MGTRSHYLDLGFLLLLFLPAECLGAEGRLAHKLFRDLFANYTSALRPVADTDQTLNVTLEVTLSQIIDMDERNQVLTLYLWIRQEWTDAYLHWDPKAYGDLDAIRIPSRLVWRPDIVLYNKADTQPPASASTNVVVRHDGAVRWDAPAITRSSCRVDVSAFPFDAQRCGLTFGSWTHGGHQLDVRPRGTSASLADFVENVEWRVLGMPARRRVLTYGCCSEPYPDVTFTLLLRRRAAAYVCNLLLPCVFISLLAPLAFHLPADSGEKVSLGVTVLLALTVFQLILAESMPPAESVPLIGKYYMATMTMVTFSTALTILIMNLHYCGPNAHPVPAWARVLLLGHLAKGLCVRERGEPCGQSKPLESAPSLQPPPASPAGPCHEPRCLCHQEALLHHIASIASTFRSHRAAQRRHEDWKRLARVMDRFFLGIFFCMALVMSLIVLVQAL

Structure (SMILES)	inhibition [1] [%]	IC50 [3] [nM]	IC50 [4] [nM]	also measured
CC[C@H](C)[C@@H]1NC(=O)[C@@H]2CCCN2C(=O)[C@H](CO)NC(=O)[C@H](CCSC)NC(=O)[C@H](C)NC(=O)[C@H](CC(=O)O)NC(=O)[C@@H]2CSSC[C@H](NC(=O)CN)C(=O)N[C@@H](CSSC[C@@H](C(N)=O)NC1=O)C(=O)N[C@@H](CO)C(=O)N[C@@H](Cc1cnc[nH]1)C(=O)N1CCC[C@H]1C(=O)N[C@@H](C(C)C)C(=O)N2	< 50	–	–	–
CC[C@H](C)[C@@H]1NC(=O)[C@@H]2CCCN2C(=O)[C@H](CO)NC(=O)[C@H](CCSC)NC(=O)[C@H](C)NC(=O)[C@H](CC(=O)O)NC(=O)[C@@H]2CSSC[C@H](NC(=O)CN)C(=O)N[C@@H](CSSC[C@@H](C(N)=O)NC1=O)C(=O)N[C@@H](CO)C(=O)N[C@@H](Cc1cnc[nH]1)C(=O)N1CCC[C@H]1C(=O)N[C@H](C(C)C)C(=O)N2	< 50	–	–	inhibition [2]: < 50%
CC[C@H](C)[C@@H]1NC(=O)[C@@H]2CCCN2C(=O)[C@H](CO)NC(=O)[C@H](CCSC)NC(=O)[C@H](C)NC(=O)[C@H](CCC(=O)O)NC(=O)[C@@H]2CSSC[C@H](NC(=O)CN)C(=O)N[C@@H](CSSC[C@@H](C(N)=O)NC1=O)C(=O)N[C@@H](CO)C(=O)N[C@@H](Cc1cnc[nH]1)C(=O)N1CCC[C@H]1C(=O)N[C@@H](C(C)C)C(=O)N2 (H-GCCSHPVCEAMSPIC-NH2; disulfide 2-8, 3-15)	< 50	–	–	–
CC[C@H](C)[C@@H]1NC(=O)[C@@H]2CCCN2C(=O)[C@H](CO)NC(=O)[C@H](CCSC)NC(=O)[C@H](C)NC(=O)[C@H](Cc2ccccc2)NC(=O)[C@@H]2CSSC[C@H](NC(=O)CN)C(=O)N[C@@H](CSSC[C@@H](C(N)=O)NC1=O)C(=O)N[C@@H](CO)C(=O)N[C@@H](Cc1cnc[nH]1)C(=O)N1CCC[C@H]1C(=O)N[C@@H](C(C)C)C(=O)N2 (H-GCCSHPVCFAMSPIC-NH2; disulfide 2-8, 3-15)	–	11	10	–
CC[C@H](C)[C@@H]1NC(=O)[C@@H]2CCCN2C(=O)[C@H](CO)NC(=O)[C@H](CCSC)NC(=O)[C@H](C)NC(=O)[C@H](Cc2cnc[nH]2)NC(=O)[C@@H]2CSSC[C@H](NC(=O)CN)C(=O)N[C@@H](CSSC[C@@H](C(N)=O)NC1=O)C(=O)N[C@@H](CO)C(=O)N[C@@H](Cc1cnc[nH]1)C(=O)N1CCC[C@H]1C(=O)N[C@@H](C(C)C)C(=O)N2 (H-GCCSHPVCHAMSPIC-NH2; disulfide 2-8, 3-15)	–	2	19	–
CC[C@H](C)[C@@H]1NC(=O)[C@@H]2CCCN2C(=O)[C@H](CO)NC(=O)[C@H](CCSC)NC(=O)[C@H](C)NC(=O)[C@H](CCCCN)NC(=O)[C@@H]2CSSC[C@H](NC(=O)CN)C(=O)N[C@@H](CSSC[C@@H](C(N)=O)NC1=O)C(=O)N[C@@H](CO)C(=O)N[C@@H](Cc1cnc[nH]1)C(=O)N1CCC[C@H]1C(=O)N[C@@H](C(C)C)C(=O)N2 (H-GCCSHPVCKAMSPIC-NH2; disulfide 2-8, 3-15)	–	–	–	IC50 [5]: > 10000 nM; IC50 [6]: > 10000 nM
